Experiments:
WeeI = assay: continuous DTNB; format: biochemical, Acinetobacter baumannii; conditions: AcCoA saturating, 5 mM MgCl2, 50 mM HEPES pH 7.4, 25 °C
Procedure, shortened: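 AcCoA and UDP-4-amino varied separately, the other held saturating; AcCoA Km taken at 4 mM UDP-4-amino. Initial rates from the linear portion over 5 min; duplicates; background without UDP-4-amino subtracted.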

WeeH = WeeH (Acinetobacter baumannii, UniProt V5RC66); assay: radioactive transfer to Und-P, organic extraction; format: biochemical; conditions: undecaprenyl phosphate, 50 mM MgCl2, 30 mM Tris-acetate pH 8.0, 1% Triton X-100, 3% DMSO, 25 °C
[1] = tested on: CC(=O)N[C@H]1[C@@H](OP(=O)(O)OP(=O)(O)OC[C@H]2O[C@@H](n3ccc(=O)[nH]c3=O)[C@H](O)[C@@H]2O)O[C@H](C)[C@@H](N)[C@@H]1O; assay: purified protein; conditions: conditions not stated separately for this enzyme
[2] = tested on: CC(=O)SCCNC(=O)CCNC(=O)[C@H](O)C(C)(C)COP(=O)(O)OP(=O)(O)OC[C@H]1O[C@@H](n2cnc3c(N)ncnc32)[C@H](O)[C@@H]1OP(=O)(O)O; assay: purified protein; conditions: conditions not stated separately for this enzyme
[3] = tested on: CC(=O)N[C@H]1[C@@H](OP(=O)(O)OP(=O)(O)OC[C@H]2O[C@@H](n3ccc(=O)[nH]c3=O)[C@H](O)[C@@H]2O)O[C@H](C)C(=O)[C@@H]1O; assay: purified protein; conditions: conditions not stated separately for this enzyme
N[C@@H](CCC(=O)O)C(=O)O = assay: purified protein; conditions: conditions not stated separately for this enzyme

Compound: CC(=O)N[C@H]1[C@@H](OP(=O)(O)OP(=O)(O)OC[C@H]2O[C@@H](n3ccc(=O)[nH]c3=O)[C@H](O)[C@@H]2O)O[C@H](C)[C@@H](N)[C@@H]1O [UDP-4-amino, UDP-2-acetamido-4-amino-2,4,6-trideoxy-α-D-glucose]
- Km (WeeI): 4300 ± 140 µM

Compound: CC(=O)N[C@H]1[C@@H](OP(=O)(O)OP(=O)(O)OC[C@H]2O[C@@H](n3ccc(=O)[nH]c3=O)[C@H](O)[C@@H]2O)O[C@H](C)[C@@H](NC(C)=O)[C@@H]1O [UDP-diNAcBac, UDP-2,4-diacetamido-2,4,6-trideoxy-α-D-glucose]
- radioactive transfer to Und-P, organic extraction (WeeH): This phosphoglycosyltransferase exhibited clear selectivity for UDP-diNAcBac over all other UDP-sugars

Compound: PglB-ATD (Neisseria gonorrhoeae FA 1090)
- Km [1]: 192 ± 26 µM
- kcat [1]: 2000 ± 82 s⁻¹
- kcat/Km [1]: 1e+07 M⁻¹ s⁻¹
- Km [2]: 338 ± 47 µM
- kcat [2]: 2300 ± 110 s⁻¹
- kcat/Km [2]: 6.9e+06 M⁻¹ s⁻¹

Compound: PglD (Campylobacter jejuni subsp. jejuni NCTC 11168 = ATCC 700819)
- Km [1]: 311 ± 23 µM
- kcat [1]: 12000 ± 380 s⁻¹
- kcat/Km [1]: 4e+07 M⁻¹ s⁻¹
- Km [2]: 194 ± 30 µM
- kcat [2]: 11000 ± 500 s⁻¹
- kcat/Km [2]: 5.5e+07 M⁻¹ s⁻¹

Compound: PglE (Campylobacter jejuni subsp. jejuni NCTC 11168 = ATCC 700819)
- Km [3]: 366 ± 57 µM
- kcat [3]: 2.4 ± 0.1 s⁻¹
- kcat/Km [3]: 6600 M⁻¹ s⁻¹
- Km (N[C@@H](CCC(=O)O)C(=O)O): 11,000 ± 340 μM
- kcat (N[C@@H](CCC(=O)O)C(=O)O): 0.028 ± 0.0003 s⁻¹
- kcat/Km (N[C@@H](CCC(=O)O)C(=O)O): 2.6 M⁻¹ s⁻¹

From article PMC3722612 (Archives of biochemistry and biophysics, 2013)
